Source: ChEMBL document CHEMBL4477243, “Discovery and SAR of a novel series of potent, CNS penetrant M4 PAMs based on a non-enolizable ketone core: Challenges in disposition” (Bioorg Med Chem Lett, 2016)

Key:
[1] = biological target: T1, Muscarinic acetylcholine receptor M4 (Homo sapiens, UniProt P08173); test: Positive allosteric modulation activity at human M4 receptor expressed in CHO cells co-expressing Gqi5 protein assessed as potentiation of EC20 acetyl choline-induced response by calcium mobilization assay; format: functional, cell-based
T1 sequence (P08173 whole entry): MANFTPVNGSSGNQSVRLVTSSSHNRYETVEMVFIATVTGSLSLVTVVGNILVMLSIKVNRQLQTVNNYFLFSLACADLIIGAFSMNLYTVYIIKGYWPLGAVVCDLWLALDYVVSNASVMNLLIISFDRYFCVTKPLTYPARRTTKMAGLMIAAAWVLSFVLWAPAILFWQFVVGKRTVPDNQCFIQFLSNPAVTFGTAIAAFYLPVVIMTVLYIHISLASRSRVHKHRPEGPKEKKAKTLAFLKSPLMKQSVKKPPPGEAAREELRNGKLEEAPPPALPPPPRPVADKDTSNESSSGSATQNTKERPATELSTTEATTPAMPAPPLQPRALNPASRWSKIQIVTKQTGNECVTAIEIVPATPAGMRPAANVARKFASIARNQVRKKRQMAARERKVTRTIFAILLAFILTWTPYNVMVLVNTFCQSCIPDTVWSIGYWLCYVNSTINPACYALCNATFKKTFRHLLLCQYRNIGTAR
Method in brief: (§1)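 Calcium mobilization in CHO cells stably co-expressing human or rat M4 with the chimeric Gqi5 protein. Test compound given with a fixed EC20 concentration of acetylcholine. Potency reported as EC50; efficacy as % of the acetylcholine maximum. Means of three independent experiments, each in triplicate.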

[2] = biological target: T2, Muscarinic acetylcholine receptor M4 (Homo sapiens) (UniProt P08173); test: Positive allosteric modulation activity at human M4 receptor expressed in CHO cells co-expressing Gqi5 protein assessed as potentiation of EC20 acetyl choline-induced response by calcium mobilization assay relative to acetylcholine; format: functional, cell-based; method in brief: as §1
T2 sequence (whole entry): T1 sequence (P08173 whole entry)

[3] = biological target: T3, Muscarinic acetylcholine receptor M4 (Rattus norvegicus, UniProt P08485); test: Positive allosteric modulation activity at rat M4 receptor expressed in CHO cells co-expressing Gqi5 protein assessed as potentiation of EC20 acetyl choline-induced response by calcium mobilization assay; format: functional, cell-based; details: read-out: EC50; method in brief: as §1
T3 sequence (P08485 whole entry): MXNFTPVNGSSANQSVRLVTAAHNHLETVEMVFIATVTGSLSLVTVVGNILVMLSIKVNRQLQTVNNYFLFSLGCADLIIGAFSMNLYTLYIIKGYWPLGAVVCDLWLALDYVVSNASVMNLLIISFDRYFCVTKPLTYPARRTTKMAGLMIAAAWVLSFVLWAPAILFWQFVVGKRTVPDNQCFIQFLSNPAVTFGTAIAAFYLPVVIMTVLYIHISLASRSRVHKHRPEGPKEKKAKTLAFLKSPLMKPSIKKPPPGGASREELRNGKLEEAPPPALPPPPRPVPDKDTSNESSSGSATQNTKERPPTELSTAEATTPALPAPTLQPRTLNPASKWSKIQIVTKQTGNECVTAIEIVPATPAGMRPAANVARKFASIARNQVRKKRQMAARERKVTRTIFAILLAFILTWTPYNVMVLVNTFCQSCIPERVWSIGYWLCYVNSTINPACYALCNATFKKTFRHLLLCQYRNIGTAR

[4] = biological target: T4, Muscarinic acetylcholine receptor M4 (Rattus norvegicus) (UniProt P08485); test: Positive allosteric modulation activity at rat M4 receptor expressed in CHO cells co-expressing Gqi5 protein assessed as potentiation of EC20 acetyl choline-induced response by calcium mobilization assay relative to acetylcholine; format: functional, cell-based; method in brief: as §1
T4 sequence (whole entry): T3 sequence (P08485 whole entry)

[5] = Ratio of drug level in Sprague-Dawley rat brain to plasma at 0.2 to 0.25 mg/kg, iv administered as cassette dose measured 0.25 hrs post dose; format: ADME, organism-based; details: brain and plasma
Method in brief: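 Male Sprague-Dawley rats (n=1) received an IV cassette dose of 0.20-0.25 mg/kg. Brain and plasma sampled 0.25 hr post-administration. Total brain:plasma partition coefficient (Kp) measured; unbound coefficient (Kp,uu) calculated.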

Cytochrome P450 = test: Inhibition of Cytochrome P450 (unknown origin); format: ADME, protein assay; details: human
Cytochrome P450 1A2 = biological target: T5, Cytochrome P450 1A2 (Homo sapiens, UniProt P05177); test: Inhibition of CYP1A2 (unknown origin); format: ADME
T5 sequence (P05177 whole entry): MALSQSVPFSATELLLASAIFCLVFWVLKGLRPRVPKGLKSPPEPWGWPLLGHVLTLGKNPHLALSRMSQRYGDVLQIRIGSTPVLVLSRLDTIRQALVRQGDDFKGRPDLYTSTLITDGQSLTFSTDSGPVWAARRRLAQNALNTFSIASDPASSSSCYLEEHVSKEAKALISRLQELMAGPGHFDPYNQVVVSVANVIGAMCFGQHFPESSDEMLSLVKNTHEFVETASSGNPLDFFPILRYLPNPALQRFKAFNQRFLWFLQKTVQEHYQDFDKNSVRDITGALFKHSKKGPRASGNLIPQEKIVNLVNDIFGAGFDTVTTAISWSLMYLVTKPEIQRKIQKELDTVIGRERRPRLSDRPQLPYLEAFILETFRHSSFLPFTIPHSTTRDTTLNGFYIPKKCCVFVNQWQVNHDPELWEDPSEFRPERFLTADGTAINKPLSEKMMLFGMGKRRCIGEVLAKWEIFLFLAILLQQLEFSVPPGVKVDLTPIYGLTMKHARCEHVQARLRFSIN

[6] = Fraction unbound in human plasma; format: ADME, cell-free
Method in brief: (§2)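 Plasma protein binding, reported as fraction unbound in rat and human plasma. Single experiment (n=1) run in triplicate.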

[7] = Fraction unbound in rat plasma; format: ADME, cell-free; method in brief: as §2
[8] = Selectivity ratio of EC50 for rat M4 receptor expressed in CHO cells co-expressing Gqi5 protein to EC50 for human M4 receptor expressed in CHO cells co-expressing Gqi5 protein; format: cell-based

EC50 ([1]; read-out: EC50) [nM] | %max [2] [%] | EC50 [3] [nM] | %max [4] [%] | Kp at 0.25 h [5] | EC50 ([1]; read-out: pEC50 (converted)) [nM] | inhibition (INH) (Cytochrome P450) | inhibition (INH) (Cytochrome P450 1A2) | fraction unbound [6] | fraction unbound [7] | SMILES | Ratio EC50 [8]
479 | 59.1 | 540 | 67.9 | 11 | – | – | – | – | – | Cc1cc(C)c2c(N)c(C(=O)CCc3ccncc3)sc2n1 | –
> 10000 | – | > 10000 | – | – | – | – | – | – | – | Cc1nnc2sc(C(O)c3ccccc3)c(N)c2c1C (centres undefined) | –
37 | 63.8 | 182 | 52.7 | 0.83 to 6.95 | 75.9 | Not Active | Active | 0.005 to 0.18 | 0.005 to 0.18 | Nc1c(C(=O)c2ccncc2)sc2nc(O)c3c(c12)CCCC3 | –
> 10000 | – | > 10000 | – | – | – | – | – | – | – | Nc1c(C(O)c2ccncc2)sc2nc(O)c3c(c12)CCCC3 (centres undefined) | –
295 | – | 1230 | – | 0.83 to 6.95 | – | Not Active | Active | 0.005 to 0.18 | 0.005 to 0.18 | Nc1c(C(=O)c2ccncc2)sc2nc(OCc3ccncc3)c3c(c12)CCC3 | –
102 | 76 | 166 | 67 | – | – | Not Active | Active | 0.005 to 0.18 | 0.005 to 0.18 | Cc1nnc2sc(C(=O)c3ccccc3)c(N)c2c1C | –
355 | 70 | 380 | 73 | 0.83 to 6.95 | – | Not Active | Active | 0.005 to 0.18 | 0.005 to 0.18 | Cc1cc(C)c2c(N)c(C(=O)c3ccc(O)cc3)sc2n1 | –
331 | 55 | 380 | 66 | 0.83 to 6.95 | – | Not Active | Active | 0.005 to 0.18 | 0.005 to 0.18 | Cc1nnc2sc(C(=O)c3ccc(F)cc3F)c(N)c2c1C | –
> 10000 | – | > 10000 | – | – | – | – | – | – | – | Cc1cc(C)c2c(N)c(C(O)c3ccccc3)sc2n1 (centres undefined) | –
479 | 48 | 490 | 54 | 0.83 to 6.95 | – | Not Active | Active | 0.005 to 0.18 | 0.005 to 0.18 | COc1ccc(C(=O)c2sc3nc(C)cc(C)c3c2N)cc1 | –
372 | 45 | 692 | 43 | – | – | Not Active | Active | 0.005 to 0.18 | 0.005 to 0.18 | Cc1nc2sc(C(=O)c3ccccc3)c(N)c2c(C)c1Cl | –
891 | 76 | 3550 | 68 | – | – | Not Active | Active | 0.005 to 0.18 | 0.005 to 0.18 | Cc1nnc2sc(C(=O)c3ccncc3)c(N)c2c1C | –
> 10000 | – | > 10000 | – | – | – | – | – | – | – | Cc1cc(C)c2c(N)c(C(O)c3ccc(O)cc3)sc2n1 (centres undefined) | –
105 | 74 | 417 | 95 | 0.83 to 6.95 | – | Not Active | Active | 0.005 to 0.18 | 0.005 to 0.18 | Cc1nnc2sc(C(=O)c3cccnc3)c(N)c2c1C | –
> 10000 | – | > 10000 | – | – | – | – | – | – | – | Nc1c(C(O)c2ccncc2)sc2nc(OCCN3CCOCC3)c3c(c12)CCC3 (centres undefined) | –
> 10000 | – | > 10000 | – | – | – | – | – | – | – | Cc1cc(C)c2c(N)c(C(O)c3ccc(F)c(Cl)c3)sc2n1 (centres undefined) | –

EC50 ([1]; read-out: EC50) [nM] | %max [2] [%] | EC50 [3] [nM] | %max [4] [%] | Kp at 0.25 h [5] | EC50 ([1]; read-out: pEC50 (converted)) [nM] | inhibition (INH) (Cytochrome P450) | inhibition (INH) (Cytochrome P450 1A2) | fraction unbound [6] | fraction unbound [7] | SMILES | Ratio EC50 [8]
646 | 63 | 1450 | 70 | 0.83 to 6.95 | – | Not Active | Active | 0.005 to 0.18 | 0.005 to 0.18 | COc1ccc(C(=O)c2sc3nnc(C)c(C)c3c2N)cc1 | –
> 10000 | – | > 10000 | – | – | – | – | – | – | – | Cc1cc(C)c2c(N)c(C(O)c3ccc(F)cc3F)sc2n1 (centres undefined) | –
105 | 74 | 417 | 95 | 0.83 to 6.95 | – | Not Active | Active | 0.005 to 0.18 | 0.005 to 0.18 | Cc1nc2sc(C(=O)c3cccnc3)c(N)c2c(C)c1Cl | –
> 10000 | – | > 10000 | – | – | – | – | – | – | – | Cc1nnc2sc(C(O)c3ccc(F)cc3F)c(N)c2c1C (centres undefined) | –
> 10000 | – | > 10000 | – | – | – | – | – | – | – | Cc1nc2sc(C(O)c3cccnc3)c(N)c2c(C)c1Cl (centres undefined) | –
891 | 47 | 1500 | 46 | 0.83 to 6.95 | – | Not Active | Active | 0.005 to 0.18 | 0.005 to 0.18 | Cc1cc(C)c2c(N)c(C(=O)c3ccccc3)sc2n1 | –
562 | 39 | 3980 | 35 | 0.83 to 6.95 | – | Not Active | Active | 0.005 to 0.18 | 0.005 to 0.18 | Cc1cc(C)c2c(N)c(C(=O)c3ccc(F)cc3F)sc2n1 | 4 to 7
> 10000 | – | > 10000 | – | – | – | – | – | – | – | Cc1nnc2sc(C(O)c3cccnc3)c(N)c2c1C (centres undefined) | –
> 10000 | – | > 10000 | – | – | – | – | – | – | – | Cc1nnc2sc(C(O)c3ccncc3)c(N)c2c1C (centres undefined) | –
76 | – | 417 | – | – | – | Not Active | Active | 0.005 to 0.18 | 0.005 to 0.18 | Nc1c(C(=O)c2ccncc2)sc2nc(OCCN3CCOCC3)c3c(c12)CCC3 | –
> 10000 | – | > 10000 | – | – | – | – | – | – | – | COc1ccc(C(O)c2sc3nnc(C)c(C)c3c2N)cc1 (centres undefined) | –
> 10000 | – | > 10000 | – | – | – | – | – | – | – | COc1ccc(C(O)c2sc3nc(C)cc(C)c3c2N)cc1 (centres undefined) | –
240 | 45 | 195 | 41 | 0.83 to 6.95 | – | Not Active | Active | 0.005 to 0.18 | 0.005 to 0.18 | Cc1cc(C)c2c(N)c(C(=O)c3ccc(F)c(Cl)c3)sc2n1 | –
> 10000 | – | > 10000 | – | – | – | – | – | – | – | Cc1nc2sc(C(O)c3ccccc3)c(N)c2c(C)c1Cl (centres undefined) | –
> 10000 | – | > 10000 | – | – | – | – | – | – | – | Nc1c(C(O)c2ccncc2)sc2nc(OCc3ccncc3)c3c(c12)CCC3 (centres undefined) | –
380 | 69.1 | 254 | 77.2 | 11 | – | – | – | – | – | COc1ccc(CCC(=O)c2sc3nnc(C)c(C)c3c2N)cc1F | –
